Screening data as filed in PubChem.
Tb MetRS inh = Trypanosoma brucei MetRS inhibition. inhibition, % at 11.9 µM. purified T. brucei MetRS, ATP depletion, Kinase-Glo luminescence. 360,000 tested, 0.4% active;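 active = inhibition above a per-plate cutoff of the control wells' mean inhibition plus 3 SD, cut at about 5.5% in these data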;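 also: 0% = DMSO wells median and 100% = median of wells with control inhibitor compound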
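Dosing: 11.9 µM compound single dose, 0.9% DMSO; Assay system: purified T. brucei MetRS enzyme; Measured by: Kinase-Glo luciferase luminescence reporting remaining unconsumed ATP; Schedule: 15 min plus 2 h at 25 °C.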
AI-2 QS mod = modulates the Vibrio harveyi AI-2 quorum sensing system; 300,000 tested, 0.4% active; AID 2094; Vibrio harveyi JMH597 AI-2 luminescence/OD600 ratio, 9 h; active compounds read low; strain lacks LuxN and CqsS sensors; 0 = neutral-control median; activity change, % at 7.5 µM; in the data active = activity change below about -75%, passing the limit was not always enough; inconclusive = no clear call, values can overlap the other calls;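 also: luminescence divided by OD600 gain over 9 h not by final OD600 alone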
HTR2A ag = mouse HTR2A agonism via beta-arrestin recruitment | CHO-K1 mHTR2A beta-arrestin complementation, luminescence; percent of 30 µM serotonin response | AID 624169 | P35363 | 360,000 tested, 0.66% active | activation, % at 7.6 µM;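 active = activation above a run cutoff, the mean activation of all tested compounds plus 3 SD, cut at about 14% in these data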;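 also: 0% = plate median of compound wells and 100% = 30 µM serotonin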
Target sequence (P35363 whole entry, looked up): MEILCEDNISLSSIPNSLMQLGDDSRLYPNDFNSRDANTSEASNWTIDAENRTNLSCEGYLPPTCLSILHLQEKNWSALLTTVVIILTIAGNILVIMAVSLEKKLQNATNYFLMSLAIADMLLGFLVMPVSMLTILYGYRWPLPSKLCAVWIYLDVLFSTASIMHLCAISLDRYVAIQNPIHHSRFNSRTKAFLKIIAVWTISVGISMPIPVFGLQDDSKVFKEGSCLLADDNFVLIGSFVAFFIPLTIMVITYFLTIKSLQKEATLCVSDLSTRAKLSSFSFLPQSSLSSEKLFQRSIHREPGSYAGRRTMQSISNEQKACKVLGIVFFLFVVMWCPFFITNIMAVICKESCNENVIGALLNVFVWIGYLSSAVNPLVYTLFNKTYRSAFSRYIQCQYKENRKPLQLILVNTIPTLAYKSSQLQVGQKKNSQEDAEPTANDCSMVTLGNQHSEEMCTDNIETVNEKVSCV
MsrA inh = bovine MsrA inhibition; purified bovine MsrA, absorbance read-out; inhibition, % at 15.5 µM; 360,000 tested, 0.75% active; AID 651718; in the data active = inhibition above about 4.5%;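 also: 0% = vehicle wells with enzyme and 100% = reference inhibitor wells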
AHR activator = human AHR activation. activation, % at 5 µM. P35869. 320,000 tested, 2.5% active. AID 2796. AHR-responsive luciferase reporter cells, luminescence; in the data active = activation above about 47%;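 also: 0% = vehicle wells and 100% = reference agonist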
MsrA act = activators of bovine methionine sulfoxide reductase A; purified bovine MsrA, absorbance read-out; activation, % at 10.6 µM; 360,000 tested, 0.3% active; AID 602163; in the data active = activation above about 7.5%;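 also: 0% = vehicle and 100% = reference activator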
An asterisk follows results filed as active; ? = inconclusive; / = no result given. A selection: hits, their analogues and other compounds. The true share with any hit is near 4.4%.

SMILES	Tb MetRS inh	AI-2 QS mod	HTR2A ag	MsrA inh	AHR activator	MsrA act
CCOc1ccc2c(c1)C(c1cccs1)=NNC(c1cccnc1)=N2	2	7	0	1	27	-2
C[C@H]1CN([C@@H](C)CO)C(=O)CCCn2cc(nn2)CO[C@@H]1CN(C)S(=O)(=O)c1cccc(F)c1	-1	/	0	2	/	-6
FC(F)(F)c1cc(Cl)c2nc(-c3ccccc3)cn2c1	0	15	-4	0	74*	-1
COc1cccc(CNC(=O)[C@H]2CCCN2C(=O)[C@H]2CCCN2C(=O)c2ccc(C)cc2)c1	/	/	/	1	/	/
O=C(CN1C(=O)NC(Cc2ccccc2)C1=O)Nc1ccc(OC(F)F)cc1 (stereo not drawn)	0	-68	0	0	-1	-1
O=C/C(=C\Nc1ccc(Br)cc1)c1nc2ccccc2o1	0	5	0	1	49*	-1
O=C(Cn1cnc2ccccc21)N/N=C/c1ccc([N+](=O)[O-])cc1	-1	13	-3	2	49*	-1
Cc1[nH]nc(N)c1N=Nc1ccc(Br)cc1	/	18	/	2	68*	/
COC(=O)C1=C(C)N(Cc2ccccc2C(F)(F)F)C(=NCc2ccccc2C(F)(F)F)NC1c1ccc(F)cc1 (stereo not drawn)	/	/	/	0	/	/
COc1cc(C2=CN(Cc3ccccc3)CCC2=O)cc(OC)c1OC	0	/	-3	4	6	-3
Cc1ccc(/C=N/NC(=O)c2ccc(OC3CCCC3)cc2)o1	0	12	-6	4.6*	/	-5
O=C(N/N=C/c1ccc2c(c1)OCCO2)c1ccncc1	0	28	-7	4.5*	8	-4
Cc1nn2c(=O)[nH]cnc2c1Cl	0	/	9	0	/	0
COc1ccccc1CCn1c(N)cc(=O)[nH]c1=O	-2	8	7	1	53*	-14
CCOc1cc(/C=N/NC(=O)c2cccnc2)ccc1O	-1	15	3	4	13	-6
CC(C)CC(=O)N1CCN(c2ccc([N+](=O)[O-])c(NCc3ccccc3)c2)CC1	0	56	-5	2	48*	-1
CN(C)c1ccc(Nc2cc(Cl)ncn2)cc1	0	6	-1	1	73*	-4
O=C(N/C(=C\c1ccccc1)C(=O)N1CCOCC1)c1ccccc1Cl	0	-1	2	2	2	-2
CCOc1ccccc1Nc1cc(C)c2cccc(C)c2n1	-1	-11	3	2	36	-6
CCOC(=O)c1[nH]c2ccccc2c1NC(=S)Nc1ccccc1C	0	21	1	0	59*	-3
O=C(NN1C(=O)/C(=C\c2ccc(O)c([N+](=O)[O-])c2)SC1=S)c1ccccc1Cl	-7	28	-1	4	1	-5
CC(CCc1ccccc1)NC(=O)CCNC(=O)c1ccccc1Cl (stereo not drawn)	0	/	-8	1	2	-7
CCC1CCCCN1C(=O)c1sc2ncnc(N(CC)CC)c2c1C (stereo not drawn)	0	9	0	1	59*	-2
Nc1[nH]c(C(=O)c2ccc(Br)cc2)c(-c2ccncc2)c1C(=O)NCCc1c[nH]c2ccccc12	/	/	/	0	/	/
O=CN1CCN(C=O)C(O)C1O (stereo not drawn)	0	/	5	0	/	-5
SMILES	Tb MetRS inh	AI-2 QS mod	HTR2A ag	MsrA inh	AHR activator	MsrA act
COc1ccc2c(c1)c(C(=O)N/N=C/c1ccccc1Cl)c(C)n2C	0	22	-9	0	57*	-3
CCOc1ccc(S(=O)(=O)N(CC)CC)cc1N	-1	16	2	2	2	-7
COc1ccccc1NC(C)C(=O)N/N=C/c1ccccc1OCc1cccc(Br)c1 (stereo not drawn)	0	13	-1	0	52*	-3
O=C(Cc1ccccc1)Nc1nc(-c2cccc([N+](=O)[O-])c2)cs1	0	13	-2	1	-9	-3
CCOC(=O)N1CCN(C(=O)c2cccn3c(=O)c4cc(Cl)ccc4nc23)CC1	-1	27	0	2	91*	-6
O=C(NC(=S)Nc1nc(-c2ccccc2)cs1)c1cccs1	0	6	1	0	68*	-4
CCn1cnc2c([N+](=O)[O-])c(NS(=O)(=O)c3ccc(C)cc3)ccc21	0	12	-9	0	0	12*
COc1cccc2c1oc1c(SCc3nc4ccccc4[nH]3)nc(C)nc12	0	/	1	0	59*	-1
Cc1cc(Cl)ccc1C(O)c1ncc(-c2ccc3ccccc3c2)[nH]1 (stereo not drawn)	0	/	0	1	/	-1
Cn1c(CNc2ccc(Cl)cc2)nnc1SCC#N	0	13	5	-1	59*	-7
CCOC(=O)c1c(C)n(C)c2ccc(OC)c(NC(=O)CCN3CCC(Cc4ccccc4)CC3)c12	0	7	-6	-2	66*	0
COC(=O)C1=C(C)N(Cc2ccccc2C(F)(F)F)C(=NCc2ccccc2)NC1CCc1ccccc1 (stereo not drawn)	/	/	/	-2	/	/
O=C(COC(=O)c1ccc(Br)c(S(=O)(=O)N2CCOCC2)c1)NC1CC1	0	/	-7	0	-2	-2
Oc1ccc(Cl)cc1C=Nc1ccc2c3c(cccc13)CC2	1	19	-2	0	49*	-3
C=CCn1c(C)cc(C(=O)CSc2n[nH]c(N)n2)c1C	-1	28	4	1	50*	-12
CCNc1nc(NC(C)C)nc(SCCOc2ccc(C)cc2)n1	-1	11	-1	1	47*	5
O=C(OCCN1CCCCC1)c1cccc(Cl)c1	-1	2	-4	0	0	-3
COc1ccc(CCNc2nc(C)nc3c2oc2ccccc23)cc1OC	0	34	5	1	34	-4
CC(=O)Nc1cccc(-c2cn3ccccc3n2)c1	-2	9	0	2	61*	-13
COc1ccc(N/C=C2/Sc3ccccc3NC2=O)cc1	-1	29	0	1	55*	-4
CC(C)n1cc(CN2CCC(Oc3ccc(C(=O)N4CCCC4)cc3)CC2)cn1	0	7	5	0	-1	-2
COc1cc(C(=O)NCC(c2cccs2)N2CCc3ccccc32)cc(OC)c1OC (stereo not drawn)	0	19	2	0	48*	-1
COc1cccc(CNC(=O)[C@H]2CCCN2C(=O)[C@H]2CCCN2C(=O)OC(C)(C)C)c1	/	/	/	0	/	/
O=C1c2ccccc2C(=O)N1CCCCN(C(=O)c1cccc([N+](=O)[O-])c1)c1ccc(Cl)cc1	0	28	0	1	72*	-1
CCN(CC)C(=O)c1[nH]cnc1C(=O)N[C@H](C)c1ccccc1	0	/	-3	2	1	0
O=C(COc1ccccc1/C=C1\SC(=O)NC1=O)Nc1ccccc1	0	22	-3	1	57*	-8
O=S(=O)(c1ccc(F)cc1)N1CCCc2nc(-c3ccc(Br)cc3)ccc21	/	/	/	-1	/	/
